Series [1] in a line: AUClast in Sprague-Dawley rat portal vein at 10 mg/kg, po. The class given is ADME, organism-based. More on the design: dose 10 mg/kg, time 0 - last, route oral. The essentials:
(§1)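 Healthy male Sprague-Dawley rats given a single oral dose of 10 mg/kg. Portal vein plasma, systemic plasma and liver sampled. Cmax and Tmax determined, and AUC over 0–last. Liver/plasma ratio calculated from AUC(0-last).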

A short description of series [2]: Tmax in Sprague-Dawley rat at 10 mg/kg, po. The class given is ADME, organism-based. The note with it: in vivo. In outline: as §1
Series [3] is described as follows: Plasma clearance in Sprague-Dawley rat at 2.5 mg/kg, iv. In kind it is ADME, organism-based.
Series [4] in a line: Ratio of AUClast in liver to AUClast in plasma of Sprague-Dawley rat at 10 mg/kg, po. The class given is ADME, organism-based. The note with it: liver and plasma. The essentials:
as §1

The nature of series [5]: Cmax in Sprague-Dawley rat plasma at 10 mg/kg, po. Also noted: dose 10 mg/kg, route oral. In kind it is ADME, organism-based. The essentials:
as §1

A further series concerns Rattus norvegicus. Put plainly: Plasma clearance in Sprague-Dawley rat at 2.5 mg/kg, iv relative hepatic blood flow. In kind it is ADME, organism-based. The note with it: in vivo.
Series [6] is described as follows: Metabolic stability in rat liver microsomes assessed as drug metabolism after 15 mins at 1 uM. On the technique in general: Microsomes from liver hold many membrane-bound enzymes, among them those of drug oxidation.
Series [7] deals with Mus musculus. Put plainly: Induction of IFN-alpha production in C57BL/6 mouse plasma assessed as time for peak induction of IFN-alpha at 5 mg/kg, po administered as single dose by ELISA. In kind it is functional. The essentials: (§2)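 Healthy C57BL/6 mice given a single oral dose (1 or 5 mg/kg). Mouse IFN-α measured by ELISA in plasma and liver homogenates over time. Peak level (Fmax) and time of peak recorded. Three mice per time point, reported as geometric mean.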
(ELISA stands for enzyme-linked immunosorbent assay.)

Series [8] in a line: Cmax in C57BL/6 mouse liver at 5 mg/kg, po administered as single dose. Also noted: dose 5 mg/kg, route oral. The note with it: in vivo. In kind it is ADME, organism-based. In outline:
(§3)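 Healthy C57BL/6 mice given a single oral dose (1 or 5 mg/kg). Plasma and liver drug levels measured over time to give Tmax, Cmax and AUC0-last. Three mice per time point, reported as geometric mean.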

Series [9] has as its system Mus musculus. Put plainly: Induction of IFN-alpha production in C57BL/6 mouse plasma assessed as peak IFN-alpha level at 5 mg/kg, po administered as single dose by ELISA. In kind it is functional. In outline:
as §2

The test system of series [10] is Mus musculus. As to the kind of experiment: Induction of IFN-alpha production in C57BL/6 mouse liver assessed as time for peak induction of IFN-alpha at 5 mg/kg, po administered as single dose by ELISA. In kind it is functional. The essentials:
as §2

The species entered for a further series is Homo sapiens. Put plainly: Selectivity index, ratio of MEC for agonist activity at human TLR8 expressed in HEK293 cells to MEC for agonist activity at human TLR7 expressed in HEK293 cells as. The class given is cell-based. In outline:
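Ratio of TLR8 to TLR7 LEC from HEK293 NFκB-luciferase reporter assays. Cells were transiently transfected with TLR7 or TLR8 construct plus NFκB-luc and treated with compound for 6 h at 37°C. LEC is the lowest concentration with signal at least two-fold above the assay SD, from quadruplicate dose-response curves.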

The nature of series [11]: AUClast in C57BL/6 mouse liver at 5 mg/kg, po administered as single dose. In kind it is ADME, organism-based. The note with it: in vivo. In outline:
as §3

The subject of series [12] is Mus musculus. As to the kind of experiment: Induction of IFN-alpha production in C57BL/6 mouse liver assessed as peak IFN-alpha level at 5 mg/kg, po administered as single dose by ELISA. The class given is functional. In outline: as §2
Series [13] is described as follows: AUClast in C57BL/6 mouse plasma at 5 mg/kg, po administered as single dose. The class given is ADME, organism-based. More on the design: dose 5 mg/kg, route oral, time 0 - last. In outline:
as §3

Series [14] is described as follows: Cmax in C57BL/6 mouse plasma at 5 mg/kg, po administered as single dose. The class given is ADME, organism-based. Also noted: dose 5 mg/kg, route oral. In outline: as §3
A short description of series [15]: Ratio of drug level in liver to plasma in C57BL/6 mouse at 1 mg/kg, po administered as single dose. The class given is ADME, organism-based. The note with it: liver and plasma, 5 mg/kg, in the assay text read “5 mg/kg” for “1 mg/kg”. In outline: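 Single oral dose to healthy C57BL/6 mice. Liver and plasma drug exposure measured, three mice per time point as geometric mean, and expressed as liver-to-plasma ratio.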

A short description of series [16]: Tmax in C57BL/6 mouse at 5 mg/kg, po administered as single dose. The note with it: in vivo. In kind it is ADME, organism-based. The essentials:
as §3

Series [17] in a line: AUClast in C57BL/6 mouse liver at 1 mg/kg, po administered as single dose. In kind it is ADME, organism-based. Also noted: dose 1 mg/kg, time 0 - last, route oral. The essentials:
as §3

Series [18] can be described thus: Cmax in C57BL/6 mouse plasma at 1 mg/kg, po administered as single dose. The class given is ADME, organism-based. More on the design: dose 1 mg/kg, route oral. The essentials: as §3
Series [19] in a line: AUClast in C57BL/6 mouse plasma at 1 mg/kg, po administered as single dose. In kind it is ADME, organism-based. Also noted: dose 1 mg/kg, time 0 - last, route oral. In outline:
as §3

Series [20] can be described thus: Cmax in C57BL/6 mouse liver at 1 mg/kg, po administered as single dose. The class given is ADME, organism-based. More on the design: dose 1 mg/kg, route oral. In outline:
as §3

Series [21] relates to Mus musculus. As to the kind of experiment: Induction of IFN-alpha production in C57BL/6 mouse plasma assessed as peak IFN-alpha level at 1 mg/kg, po administered as single dose by ELISA. The class given is functional. In outline: as §2
Series [22] concerns Mus musculus. Put plainly: Induction of IFN-alpha production in C57BL/6 mouse plasma assessed as time for peak induction of IFN-alpha at 1 mg/kg, po administered as single dose by ELISA. In kind it is functional. In outline: as §2
In series [23] the test system is Mus musculus. As to the kind of experiment: Induction of IFN-alpha production in C57BL/6 mouse liver assessed as time for peak induction of IFN-alpha at 1 mg/kg, po administered as single dose by ELISA. In kind it is functional. The essentials: as §2
A short description of series [24]: Tmax in C57BL/6 mouse at 1 mg/kg, po administered as single dose. The class given is ADME, organism-based. The note with it: in vivo. The essentials: as §3
The subject of series [25] is Mus musculus. Put plainly: Induction of IFN-alpha production in C57BL/6 mouse liver assessed as peak IFN-alpha level at 1 mg/kg, po administered as single dose by ELISA. The class given is functional. The essentials:
as §2

As usually defined, the AUC(0-t) is exposure summed from dosing to a finite time, without extrapolation to infinity. In general, Tmax refers to the time at which the peak concentration occurs. The clearance is the volume of plasma or blood freed of the substance per unit of time. The term Kp denotes tissue or fluid exposure divided by exposure in the circulation. Usually Cmax stands for the peak of the concentration-time curve.

Structures are written as SMILES.

For the compound `CCCCNc1nc(N)nc2cccc(C(=O)N(C)Cc3ccccc3)c12`, the area under the curve AUC(0-t) in series [1] is 621 ng·h/mL. The Tmax in [2] amounted to 30 min. In [3], this compound showed a clearance of 55 mL/min/kg. The Kp in series [4] is 30. In [5], this compound came in with a Cmax of 9 ng/mL. In the series on Rattus norvegicus, the CL came to 79%. In series [6], the metabolised at 0.25 h, 1 µM was 99%.

Regarding `CCCCNc1nc(N)nc2cccc(C(=O)N[C@@H](C)c3ccccc3)c12`, the Time in the series on Mus musculus [7] and in the series with Mus musculus [10] was 4 h each time. Also, the Cmax worked out at 3230 ng/g in series [8], 142 ng/mL in [14] and 87 ng/mL in series [5]. Besides, the Fmax was determined as 2800 pg/mL in the series with Mus musculus [9] and 325 pg/mg in the series with Mus musculus [12]. The exposure AUC(0-t) in series [1] was 902 ng·h/mL; in series [13], 365 ng·h/mL. For the same compound, the Tmax in [2] is 240 min; in series [16], 60 min. For the same compound, in the series listed under Homo sapiens, the Ratio was greater than 250. Besides, the Kp stood at 36 in series [4] and 23 in series [15]. The AUClast in series [11] amounted to 6619 ng·h/g. Moreover, the metabolised at 0.25 h, 1 µM in [6] came out at 54%.

As for `CCCCNc1nc(N)nc2ccccc12`, the results for the AUC(0-t) in series [17], in [1] and in series [19] were 133 ng·h/mL, 1520 ng·h/mL and 3 ng·h/mL, respectively. For the same compound, the Tmax in series [2] and in series [24] was 30 min throughout. This compound returned a clearance in series [3] of 163 mL/min/kg. In addition, in series [4], the Kp is greater than 100. Besides, the Cmax in series [5] came to 33 ng/mL; in series [18] it was 3 ng/mL; in [20], 207 ng/mL. Further, the Fmax in the series on Mus musculus [21] was found to be 315 pg/mL; with Mus musculus [25], 200 pg/mg. The Time in the series with Mus musculus [22] and with Mus musculus [23] was 1 h each time. The metabolised at 0.25 h, 1 µM in series [6] turned out to be 95%.

On to `CCCCNc1nc(N)nc2cccc(OCc3ccc(CO)cc3OC)c12`, for which the Ratio in the series listed under Homo sapiens is greater than 200.

On to `CCCCNc1nc(N)nc2cccc(OCc3ccccc3)c12`, for which the Ratio in the series listed under Homo sapiens is 10.

Consider `CCCCNc1nc(N)nc2cccc(OCc3ccccc3OC)c12`, for which the Ratio in the series listed under Homo sapiens was determined as 90.

The values above are taken from ChEMBL document CHEMBL4184225, “Discovery of selective 2,4-diaminoquinazoline toll-like receptor 7 (TLR 7) agonists” (Bioorg Med Chem Lett, 2018).
